# Measurements from different studies.
# Compare with care: the assays were run in different laboratories.
# Observed: enzyme activity
# Mode: inhibitor
# CDK5 with p35: Cyclin-dependent kinase 5, with p35 (CDK5, Homo sapiens, UniProt Q00535)
# CDK5 with p25: Cyclin-dependent kinase 5, with p25 (CDK5, Homo sapiens, UniProt Q00535)
Structure (SMILES),target,technique,tested at,time,remaining activity
O=C(Nc1cnn(-c2csc(C(=O)NC3COC3)c2)c1)Nc1c(F)cccc1Cl,CDK5 with p35,,5 µM,,94.3%
CCCOc1ccc(OC)c(F)c1C(=O)c1ccc(C(=O)N[C@@H]2CNC[C@H]2NC(=O)c2ccc3[nH]ncc3c2)cc1,CDK5 with p25,,50 nM,,114%
CCN(CC)c1ccc(C2=NNC(=O)CC2C)cc1[N+](=O)[O-] (centres unmarked),CDK5 with p25,,10 µM,,113%
Cc1ccc(C(=O)Nc2ccc(CN3CCN(C)CC3)c(C(F)(F)F)c2)cc1C#Cc1cnc2cccnn12,"Cyclin-dependent kinase 5 (CDK5, Homo sapiens, UniProt Q00535)",,23.5 nM,,98%
CC(C)(C)c1nc2c(s1)c1nc(N)ncc1c1ccc(NS(=O)(=O)c3c(F)cccc3F)c(F)c12,CDK5 with p35,radiometric,1 µM,,77%
CC(C)(O)[C@H]1CC[C@H](Nc2ccc3ncc(-c4cccc(C(F)(F)F)c4)n3n2)CC1,CDK5 with p35,,1 µM,,97.7%
CC[C@H](C)[C@H](NC(=O)[C@H](CCC(N)=O)NC(=O)[C@H](CC(C)C)NC(=O)[C@H](CCSC)NC(=O)[C@H](CCCCN)NC(=O)[C@H](CO)NC(=O)[C@H](CO)NC(=O)[C@H](CCSC)NC(=O)[C@H](CC(C)C)NC(=O)[C@H](CC(N)=O)NC(=O)[C@@H](NC(=O)[C@@H](NC(=O)[C@H](CO)NC(=O)[C@H](CC(C)C)NC(=O)[C@H](CS)NC(=O)[C@H](CCCNC(=N)N)NC(=O)[C@H](CC(=O)O)NC(=O)[C@H](Cc1c[nH]c2ccccc12)NC(=O)[C@H](Cc1ccccc1)NC(=O)[C@H](C)NC(=O)[C@H](CCC(=O)O)NC(=O)[C@@H](N)CCCCN)C(C)C)[C@@H](C)CC)C(=O)N[C@@H](CC(N)=O)C(=O)N[C@@H](C)C(=O)O,CDK5 with p25,radiometric,250 µM,20 min,41%
O=C(Nc1cnn(-c2csc(C(=O)NC3COC3)c2)c1)Nc1ccccc1Cl,CDK5 with p35,,5 µM,,95.4%
Cc1cnc(NC2CCOCC2)nc1-n1cnc(C(=O)NC(CN)c2cc(F)cc(Cl)c2)c1 (centres unmarked),CDK5 with p25,radiometric,1 µM,,2%
Cc1sc(C(=O)NC2COC2)cc1-n1cc(NC(=O)Nc2c(F)cccc2Cl)cn1,CDK5 with p35,,10 µM,,103%
COc1cc(Cl)c(C(=O)N[C@@H](CN[C@H]2CC[C@@H](N)CC2)Cc2ccc(C#N)cc2)cc1-c1ccc(CN[C@H](C)c2ccc(C)cc2)o1,CDK5 with p35,,1 µM,,88%
